The target of one assay is human recombinant PDE5 (Homo sapiens, UniProt O76074). The assay can be described thus: PDE5 inhibition, IMAP fluorescence polarization assay. The assay is classed as biochemical. Particulars: for inhibition at 50 µM: read-out: PDE5 % inh at 50 (μM); for PDE5 inhibitory activity (in words): SAR statement vs parent compound; for reduction in PDE5 inhibitory activity of pyrazole vs pyrazoline: compounds 34 and 35 compared to compounds 1 and 4.

Assay [1] concerns intracellular cGMP levels in HEK293 cells. Put plainly: Luciferase cGMP biosensor assay. The assay is classed as cell-based, human. Particulars: pretreated with sodium nitroprusside. The gist of the method:
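HEK293 cells stably expressing a GloSensor cGMP-40F construct (human PDE5A GAF-A fused to firefly luciferase) were G418-selected. Cells were seeded at 6×10⁴/well and attached overnight in DMEM + 10% FBS at 37°C, 5% CO2. They were preincubated at room temperature in CO2-independent medium with 10% FBS and 5 mmol/L luciferin. 50 μM sodium nitroprusside was added together with test compound, and luminescence was read every minute for 1 h.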

Turning to `Cc1ccc(-c2cc(C(F)(F)F)nn2-c2ccc(S(N)(=O)=O)cc2)cc1` [Celecoxib, celecoxib, reference compound], on human recombinant PDE5, the inhibition at 50 µM amounted to 66.5%.

On to `CC(C)(C)C1=NN(c2ccc(C(=O)O)cc2)C(c2ccccc2)C1` (centres unmarked) [Compound 1, 4-(3-tert-Butyl-5-phenyl-4,5-dihydro-1H-pyrazol-1-yl)benzoic acid], for which the inhibition at 50 µM at human recombinant PDE5 turned out to be 88%.

On to `CC(C)(C)C1=NN(c2ccc(C(=O)O)cc2)C(c2ccccc2F)C1` (centres unmarked) [Compound 2, 4-(3-(tert-Butyl)-5-(2-fluorophenyl)-4,5-dihydro-1H-pyrazol-1-yl)benzoic acid], for which, on human recombinant PDE5, the inhibition at 50 µM is 86.3%.

By IC50 is commonly meant the concentration that gives 50% inhibition. `CC(C)(C)C1=NN(c2ccc(C(=O)O)cc2)C(c2cccc(F)c2)C1` (centres unmarked) [Compound 3, 4-(3-(tert-Butyl)-5-(3-fluorophenyl)-4,5-dihydro-1H-pyrazol-1-yl)benzoic acid]: at human recombinant PDE5, the IC50 is 3.7 µM and the inhibition at 50 µM is 94.4%.

In the case of `CC(C)(C)C1=NN(c2ccc(C(=O)O)cc2)C(c2ccc(F)cc2)C1` (centres unmarked) [Compound 4, 4-(3-tert-Butyl-5-(4-fluorophenyl)-4,5-dihydro-1H-pyrazol-1-yl)benzoic acid], on human recombinant PDE5, the concentration for half-maximal inhibition (IC50) is 7.7 µM and the inhibition at 50 µM is 80%.

For the molecule `CC(C)(C)C1=NN(c2ccc(C(=O)O)cc2)C(c2ccccc2Cl)C1` (centres unmarked) [Compound 5, 4-(3-(tert-Butyl)-5-(2-chlorophenyl)-4,5-dihydro-1H-pyrazol-1-yl)benzoic acid], the inhibition at 50 µM on human recombinant PDE5 came out at 100%.

In the case of `CC(C)(C)C1=NN(c2ccc(C(=O)O)cc2)C(c2cccc(Cl)c2)C1` (centres unmarked) [Compound 6, 4-(3-(tert-Butyl)-5-(3-chlorophenyl)-4,5-dihydro-1H-pyrazol-1-yl)benzoic acid], the inhibition at 50 µM at human recombinant PDE5 came out at 95.7%.

As to `CC(C)(C)C1=NN(c2ccc(C(=O)O)cc2)C(c2ccc(Cl)cc2)C1` (centres unmarked) [Compound 7, 4-(3-tert-Butyl-5-(4-chlorophenyl)-4,5-dihydro-1H-pyrazol-1-yl)benzoic acid], at human recombinant PDE5, the IC50 came to 3.3 µM and the inhibition at 50 µM was 85%.

Turning to `CC(C)(C)C1=NN(c2ccc(C(=O)O)cc2)C(c2ccccc2Br)C1` (centres unmarked) [Compound 8, 4-(5-(2-Bromophenyl)-3-(tert-butyl)-4,5-dihydro-1H-pyrazol-1-yl)benzoic acid], the inhibition at 50 µM on human recombinant PDE5 was found to be 100%.

`CC(C)(C)C1=NN(c2ccc(C(=O)O)cc2)C(c2cccc(Br)c2)C1` (centres unmarked) [Compound 9, 4-(5-(3-Bromophenyl)-3-(tert-butyl)-4,5-dihydro-1H-pyrazol-1-yl)benzoic acid]: the inhibition at 50 µM at human recombinant PDE5 stood at 91.4%.

Take `CC(C)(C)C1=NN(c2ccc(C(=O)O)cc2)C(c2ccc(Br)cc2)C1` (centres unmarked) [Compound 10, 4-(5-(4-Bromophenyl)-3-tert-butyl-4,5-dihydro-1H-pyrazol-1-yl)benzoic acid]: at human recombinant PDE5, the IC50 is 7.2 µM and the inhibition at 50 µM stood at 88%.

`CC(C)(C)C1=NN(c2ccc(C(=O)O)cc2)C(c2ccc(Cl)c(Cl)c2)C1` (centres unmarked) [Compound 12, 4-(3-(tert-Butyl)-5-(3,4-dichlorophenyl)-4,5-dihydro-1H-pyrazol-1-yl)benzoic acid]: the inhibition at 50 µM on human recombinant PDE5 came out at 100%.

Regarding `CC(C)(C)C1=NN(c2ccc(C(=O)O)cc2)C(c2c(Cl)cccc2Cl)C1` (centres unmarked) [Compound 13, 4-(3-(tert-Butyl)-5-(2,6-dichlorophenyl)-4,5-dihydro-1H-pyrazol-1-yl)benzoic acid], at human recombinant PDE5, the IC50 came out at 28.8 µM and the inhibition at 50 µM is 99.1%.

For `COc1ccccc1C1CC(C(C)(C)C)=NN1c1ccc(C(=O)O)cc1` (centres unmarked) [Compound 14, 4-(3-(tert-Butyl)-5-(2-methoxyphenyl)-4,5-dihydro-1H-pyrazol-1-yl)benzoic acid], at human recombinant PDE5, the IC50 was more than 50 µM and the inhibition at 50 µM came to 49.8%.

For `COc1ccc(C2CC(C(C)(C)C)=NN2c2ccc(C(=O)O)cc2)cc1` (centres unmarked) [Compound 15, 4-(3-tert-Butyl-5-(4-methoxyphenyl)-4,5-dihydro-1H-pyrazol-1-yl) benzoic acid], the inhibition at 50 µM at human recombinant PDE5 came to 95%. Besides, at human recombinant PDE5 (vs compound 22), the “fold increase in PDE5 inhibitory potency compared to methyl derivative 22” value was 4 fold.

For the molecule `COc1ccc(C2CC(C(C)(C)C)=NN2c2ccc(C(=O)O)cc2)c(OC)c1` (centres unmarked) [Compound 16, 4-(3-tert-Butyl-5-(2,4-dimethoxyphenyl)-4,5-dihydro-1H-pyrazol-1-yl)benzoic acid], the inhibition at 50 µM at human recombinant PDE5 came to 85.8%.

Consider `COc1ccc(OC)c(C2CC(C(C)(C)C)=NN2c2ccc(C(=O)O)cc2)c1` (centres unmarked) [Compound 17, 4-(3-tert-Butyl-5-(2,5-dimethoxyphenyl)-4,5-dihydro-1H-pyrazol-1-yl)benzoic acid], for which, on human recombinant PDE5, the 50% inhibitory concentration (IC50) was more than 50 µM and the inhibition at 50 µM was 47%.

Regarding `CCOc1ccccc1C1CC(C(C)(C)C)=NN1c1ccc(C(=O)O)cc1` (centres unmarked) [Compound 18, 4-(3-(tert-Butyl)-5-(2-ethoxyphenyl)-4,5-dihydro-1H-pyrazol-1-yl)benzoic acid], on human recombinant PDE5, the IC50 is more than 50 µM and the inhibition at 50 µM turned out to be 42.5%.

Turning to `CC(C)(C)C1=NN(c2ccc(C(=O)O)cc2)C(c2cccc([N+](=O)[O-])c2)C1` (centres unmarked) [Compound 20, 4-(3-tert-Butyl-5-(3-nitrophenyl)-4,5-dihydro-1H-pyrazol-1-yl)benzoic acid], at human recombinant PDE5, the IC50 was 3.2 µM and the inhibition at 50 µM is 87.6%.

Regarding `CC(C)(C)C1=NN(c2ccc(C(=O)O)cc2)C(c2ccc([N+](=O)[O-])cc2)C1` (centres unmarked) [Compound 21, 4-(3-tert-Butyl-5-(4-nitrophenyl)-4,5-dihydro-1H-pyrazol-1-yl)benzoic acid], the inhibition at 50 µM at human recombinant PDE5 turned out to be 91%.

Take `CC(C)(C)C1=NN(c2ccc(C(=O)O)cc2)C(c2ccc(C#N)cc2)C1` (centres unmarked) [Compound 23, 4-(3-tert-Butyl-5-(4-cyanophenyl)-4,5-dihydro-1H-pyrazol-1-yl)benzoic acid]: on human recombinant PDE5, the IC50 turned out to be 13.8 µM and the inhibition at 50 µM amounted to 75%.

Regarding `CC(C)(C)C1=NN(c2ccc(C(=O)O)cc2)C(c2ccc(O)cc2)C1` (centres unmarked) [Compound 24, 4-(3-tert-Butyl-5-(4-hydroxyphenyl)-4,5-dihydro-1H-pyrazol-1-yl)benzoic acid], the inhibition at 50 µM on human recombinant PDE5 turned out to be 77.1%.

As for `CC(C)(C)C1=NN(c2ccc(C(=O)O)cc2)C(c2ccc(-c3ccccc3)cc2)C1` (centres unmarked) [Compound 25, 4-(5-([1,1’-Biphenyl]-4-yl)-3-(tert-butyl)-4,5-dihydro-1H-pyrazol-1-yl)benzoic acid], on human recombinant PDE5, the IC50 stood at 35.6 µM and the inhibition at 50 µM was 100%.

Consider `CC(C)(C)C1=NN(c2ccc(C(=O)O)cc2)C(c2ccc3ccccc3c2)C1` (centres unmarked) [Compound 26, 4-(3-(tert-Butyl)-5-(naphthalen-2-yl)-4,5-dihydro-1H-pyrazol-1-yl)benzoic acid], for which, on human recombinant PDE5, the IC50 is 21.8 µM and the inhibition at 50 µM is 80%.

Take `CC(C)(C)C1=NN(c2ccc(C(=O)O)cc2)C(c2ccco2)C1` (centres unmarked) [Compound 27, 4-(3-tert-Butyl-5-(furan-2-yl)-4,5-dihydro-1H-pyrazol-1-yl)benzoic acid]: on human recombinant PDE5, the “PDE5 inhibitory activity (in words)” value is “detrimental to the activity” and the inhibition at 50 µM is 23.6%.

Take `CC(C)(C)C1=NN(c2ccc(C(=O)O)cc2)C(c2cccs2)C1` (centres unmarked) [Compound 28, 4-(3-tert-Butyl-5-(thiophen-2-yl)-4,5-dihydro-1H-pyrazol-1-yl)benzoic acid]: at human recombinant PDE5, the “PDE5 inhibitory activity (in words)” value is listed as “detrimental to the activity” and the inhibition at 50 µM stood at 28.1%.

Take `CC(C)(C)C1=NN(c2cccc(C(=O)O)c2)C(c2ccc(Cl)cc2)C1` (centres unmarked) [Compound 29, 3-(3-tert-Butyl-5-(4-chlorophenyl)-4,5-dihydro-1H-pyrazol-1-yl)benzoic acid]: the inhibition at 50 µM at human recombinant PDE5 was found to be 100%. Moreover, the “fold reduction in PDE5 inhibitory potency compared to compound 7” value on human recombinant PDE5 (vs compound 7 (4-COOH, 4-chlorophenyl)) is 3 fold.

Regarding `CC(C)(C)C1=NN(c2ccccc2C(=O)O)C(c2ccc(Cl)cc2)C1` (centres unmarked) [Compound 30, 2-(3-tert-Butyl-5-(4-chlorophenyl)-4,5-dihydro-1H-pyrazol-1-yl)benzoic acid], on human recombinant PDE5, the “PDE5 inhibitory activity (in words)” value is recorded as “diminished the activity” and the inhibition at 50 µM was 46%.

As to `CC(C)(C)c1cc(-c2ccccc2)n(-c2ccc(C(=O)O)cc2)n1` [Compound 34, 4-(3-tert-Butyl-5-phenyl-1H-pyrazol-1-yl)benzoic acid], on human recombinant PDE5, the IC50 amounted to 18.9 µM, the “reduction in PDE5 inhibitory activity of pyrazole vs pyrazoline” value is 3–4 times and the inhibition at 50 µM was 72%.

On to `CC(C)(C)c1cc(-c2ccc(F)cc2)n(-c2ccc(C(=O)O)cc2)n1` [Compound 35, 4-(3-tert-Butyl-5-(4-fluorophenyl)-1H-pyrazol-1-yl) benzoic acid], for which, at human recombinant PDE5, the IC50 stood at 31.3 µM, the “reduction in PDE5 inhibitory activity of pyrazole vs pyrazoline” value was 3–4 times and the inhibition at 50 µM worked out at 75%.

Consider `CCOC(=O)c1ccc(N2N=C(C(C)(C)C)CC2c2ccc(Cl)cc2)cc1` (centres unmarked) [Compound 36, Ethyl 4-(3-tert-butyl-5-(4-chlorophenyl)-4,5-dihydro-1H-pyrazol-1-yl)benzoate], for which, at human recombinant PDE5, the “PDE5 inhibitory activity (in words)” value was “diminished the PDE5 inhibitory activity” and the inhibition at 50 µM turned out to be 10.5%.

Consider `CCOC(=O)c1ccc(N2N=C(C(C)(C)C)CC2c2cccc([N+](=O)[O-])c2)cc1` (centres unmarked) [Compound 37, Ethyl 4-(3-tert-butyl-5-(3-nitrophenyl)-4,5-dihydro-1H-pyrazol-1-yl)benzoate], for which, on human recombinant PDE5, the “PDE5 inhibitory activity (in words)” value is “diminished the PDE5 inhibitory activity” and the inhibition at 50 µM is 16%.

Turning to `CN1CC(=O)N2[C@H](c3ccc4c(c3)OCO4)c3[nH]c4ccccc4c3C[C@@H]2C1=O` [Tadalafil, tadalafil, reference compound], in assay [1], the “intracellular cGMP levels (luminescence), concentration dependence” value was “concentration-dependent increase”.

The values above are taken from PMC7686114 (Bioorganic chemistry, 2020).
